{"source": "ChEMBL document CHEMBL3576809", "about": "“Thiasporines A-C, thiazine and thiazole derivatives from a marine-derived Actinomycetospora chlora” (J Nat Prod, 2015)", "format_in_all_cases": "functional, cell-based", "key": {"NCI-H2122 [1]": {"tested_on": "NCI-H2122", "assay": "Cytotoxicity against human NCI-H2122 cells assessed as cell viability at 0.001 to 50 uM after 96 hrs by Cell Titer Glo assay", "summary_of_the_method": "(§1)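 Cells grown in RPMI/L-glutamine with 1000 U/mL penicillin, 1 mg/mL streptomycin and 5% FBS at 37 °C, 5% CO2, then plated in 384-well plates overnight. Compounds in DMSO were added at final 50 μM to 1 nM (0.5% DMSO final) for 96 h. CellTiter-Glo (1:2 in medium) was added, 10 min at room temperature, and luminescence normalized to DMSO-only wells.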"}, "HCC366 [2]": {"tested_on": "HCC366", "assay": "Cytotoxicity against human HCC366 cells assessed as cell viability at 0.001 to 50 uM after 96 hrs by Cell Titer Glo assay", "summary_of_the_method": "as §1"}, "A549 [3]": {"tested_on": "A549", "assay": "Cytotoxicity against human A549 cells assessed as cell viability at 0.001 to 50 uM after 96 hrs by Cell Titer Glo assay", "summary_of_the_method": "as §1"}, "HCC44 [4]": {"tested_on": "HCC44", "assay": "Cytotoxicity against human HCC44 cells assessed as cell viability at 0.001 to 50 uM after 96 hrs by Cell Titer Glo assay", "summary_of_the_method": "as §1"}, "NCI-H2122 [5]": {"tested_on": "NCI-H2122", "assay": "Cytotoxicity against human NCI-H2122 cells assessed as cell viability after 96 hrs by Cell Titer Glo assay", "settings": "NCI-H2122, 96 h", "summary_of_the_method": "(§2)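 NSCLC lines were kept in RPMI/L-glutamine with penicillin, streptomycin and 5% FBS (37 °C, 5% CO2) and seeded in 384-well plates overnight. DMSO-dissolved compounds were added (final DMSO 0.5%) and incubated 96 h. Viability was read as CellTiter-Glo luminescence after 10 min at room temperature and normalized to untreated cell-plus-DMSO wells.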"}, "HCC366 [6]": {"tested_on": "HCC366", "assay": "Cytotoxicity against human HCC366 cells assessed as cell viability up to 24 uM after 96 hrs by Cell Titer Glo assay", "summary_of_the_method": "as §2"}, "A549 [7]": {"tested_on": "A549", "assay": "Cytotoxicity against human A549 cells assessed as cell viability up to 24 uM after 96 hrs by Cell Titer Glo assay", "summary_of_the_method": "as §2"}, "HCC44 [8]": {"tested_on": "HCC44", "assay": "Cytotoxicity against human HCC44 cells assessed as cell viability up to 24 uM after 96 hrs by Cell Titer Glo assay", "summary_of_the_method": "as §2"}}, "note": "Activity calls are given as the source filed them. The rule behind the calls is not given here.", "data": [{"compound": "CNc1ccccc1-c1nc(C(=O)O)cs1", "values": [{"measurement": "Activity", "setting": "NCI-H2122 [1]", "value": "inactive"}, {"measurement": "Activity", "setting": "HCC366 [2]", "value": "inactive"}, {"measurement": "Activity", "setting": "A549 [3]", "value": "inactive"}, {"measurement": "Activity", "setting": "HCC44 [4]", "value": "inactive"}]}, {"compound": "CNc1ccccc1-c1nc(C(=O)OC)cs1", "values": [{"measurement": "Activity", "setting": "NCI-H2122 [1]", "value": "inactive"}, {"measurement": "Activity", "setting": "HCC366 [2]", "value": "inactive"}, {"measurement": "Activity", "setting": "A549 [3]", "value": "inactive"}, {"measurement": "Activity", "setting": "HCC44 [4]", "value": "inactive"}]}, {"compound": "Nc1ccccc1-c1nc(=O)c(O)cs1", "values": [{"measurement": "IC50", "setting": "NCI-H2122 [5]", "value": 5.4, "unit": "µM"}, {"measurement": "Activity", "setting": "HCC366 [6]", "value": "inactive"}, {"measurement": "Activity", "setting": "A549 [7]", "value": "inactive"}, {"measurement": "Activity", "setting": "HCC44 [8]", "value": "inactive"}]}]}
